From ChEMBL document CHEMBL3585296, “Flavonoids from Perovskia atriplicifolia and Their in Vitro Displacement of the Respective Radioligands for Human Opioid and Cannabinoid Receptors” (J Nat Prod, 2015) come the findings set out here.

For assay [1], the target named is T1, Delta-type opioid receptor (Homo sapiens, UniProt P41143). The experiment in a line: Displacement of [3H]DPDPE from delta opioid receptor (unknown origin) transfected into HEK293 cells at 10 uM by microplate scintillation counting. The class given is cell-based. A digest of the protocol: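 HEK293 cells stably expressing the δ opioid receptor were kept in DMEM with 0.2 mg/mL G418. Compound at 10 μM (triplicate dilutions) was incubated with 0.99 nM [3H]-DPDPE and 20 μg membrane for 60 min in 50 mM Tris-HCl, pH 7.4. Bound label was collected by GF/B filtration. Nonspecific binding was defined with 10 μM DPDPE. Results are given as % displacement.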
T1 sequence (P41143 whole entry): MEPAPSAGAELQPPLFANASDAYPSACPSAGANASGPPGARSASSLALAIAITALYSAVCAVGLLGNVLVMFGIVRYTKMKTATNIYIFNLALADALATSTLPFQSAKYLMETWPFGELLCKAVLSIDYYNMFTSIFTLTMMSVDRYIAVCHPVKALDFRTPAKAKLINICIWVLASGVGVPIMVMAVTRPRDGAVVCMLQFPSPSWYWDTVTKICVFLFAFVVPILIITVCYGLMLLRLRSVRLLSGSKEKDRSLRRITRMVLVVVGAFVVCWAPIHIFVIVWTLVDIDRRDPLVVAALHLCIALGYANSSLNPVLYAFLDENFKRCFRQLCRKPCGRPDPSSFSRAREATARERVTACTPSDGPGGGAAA
(In a radioligand displacement assay an active substance lowers the binding of a labelled ligand.)

In assay [2] the target is T1, Delta-type opioid receptor. The experiment in a line: Displacement of [3H]DPDPE from delta opioid receptor (unknown origin) transfected into HEK293 cells by microplate scintillation counting. The class given is cell-based.
For assay [3], the target named is Cannabinoid receptor 1 (Homo sapiens) (UniProt P21554). The experiment in a line: Displacement of [3H]-CP55940 from human CB1 receptor transfected into HEK293 cells at 10 uM by microplate scintillation counting. The class given is cell-based. The essentials: (§1)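 HEK293 cells stably expressing cloned human CB1 or CB2 were grown in DMEM/F-12 with 0.5 mg/mL G418. Membranes were made by sonication and differential centrifugation. Compound at 10 μM (independent triplicate dilutions) was incubated with [3H]-CP 55,940, at 1.6975 nM for CB1 or 1.959 nM for CB2. Membrane was 5 μg for CB1 or 1 μg for CB2. Incubation was 90 min at 37 °C in Tris/EDTA/NaCl/0.2% BSA, pH 7.4. Bound label was collected on GF/C filters. Nonspecific binding was defined with 10 μM CP-55,940. Results are given as % displacement.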
Cannabinoid receptor 1 (Homo sapiens), sequence (P21554 whole entry): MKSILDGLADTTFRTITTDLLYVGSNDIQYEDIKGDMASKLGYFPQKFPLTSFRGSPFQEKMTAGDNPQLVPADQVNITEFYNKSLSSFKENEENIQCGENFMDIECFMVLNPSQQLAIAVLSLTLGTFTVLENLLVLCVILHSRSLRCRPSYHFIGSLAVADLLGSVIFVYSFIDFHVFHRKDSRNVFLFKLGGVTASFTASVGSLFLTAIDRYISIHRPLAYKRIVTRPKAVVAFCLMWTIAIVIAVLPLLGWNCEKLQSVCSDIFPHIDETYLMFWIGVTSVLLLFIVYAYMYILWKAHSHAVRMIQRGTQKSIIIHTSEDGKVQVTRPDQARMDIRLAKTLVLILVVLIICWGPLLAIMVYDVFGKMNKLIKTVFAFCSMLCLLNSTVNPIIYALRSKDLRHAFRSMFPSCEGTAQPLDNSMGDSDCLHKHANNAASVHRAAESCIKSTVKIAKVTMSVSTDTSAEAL

The target in assay [4] is Cannabinoid receptor 2 (Homo sapiens) (UniProt P34972). The assay can be described thus: Displacement of [3H]-CP55940 from human CB2 receptor transfected into HEK293 cells at 10 uM by microplate scintillation counting. The format is cell-based. The essentials: as §1
Cannabinoid receptor 2 (Homo sapiens), sequence (P34972 whole entry): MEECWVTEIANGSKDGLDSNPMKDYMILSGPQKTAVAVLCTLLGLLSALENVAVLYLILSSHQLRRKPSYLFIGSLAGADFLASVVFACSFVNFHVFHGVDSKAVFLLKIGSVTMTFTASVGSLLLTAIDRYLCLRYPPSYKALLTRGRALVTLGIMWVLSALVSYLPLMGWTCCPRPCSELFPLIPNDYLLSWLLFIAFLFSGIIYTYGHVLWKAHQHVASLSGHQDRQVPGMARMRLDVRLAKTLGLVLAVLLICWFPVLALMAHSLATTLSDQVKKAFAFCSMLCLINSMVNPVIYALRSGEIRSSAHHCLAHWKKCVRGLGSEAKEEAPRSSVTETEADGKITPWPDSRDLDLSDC
In assay [5] the target is T1, Delta-type opioid receptor. The assay can be described thus: Agonist activity at human delta opioid receptor transfected into HEK293 cells assessed as effect on [35S]-GTPgammaS binding at 300 uM. The format is functional, cell-based. A digest of the protocol:
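Modified GTPγ[35S] functional assay. Tested at 300 μM. Binding is expressed as percent of the maximal GTPγ[35S] binding given by the full agonist DPDPE.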

Molecules are shown by their SMILES. pKi: −log10 of the molar value. Some results are limits rather than exact numbers.

Broadly, the pKi is −log10 of the Ki, conventionally taken in molar units. A lower pKi goes with a high Ki. `COc1ccc(-c2cc(=O)c3c(O)c(OC)c(OC)cc3o2)cc1OC`: the Activity in assay [1] was 86%; in assay [3], 3%; in assay [4], 4.2%; in assay [5], 32%. The negative-log Ki (pKi) in assay [2] is 5.51.
Regarding `COc1ccc(-c2cc(=O)c3c(O)c(OC)c(O)cc3o2)cc1OC`, the Activity in assay [1] worked out at 19.9%; in assay [3] it was 0.3%; in assay [4], 12.5%.
In the case of `COc1ccc(-c2cc(=O)c3c(O)c(OC)c(O)cc3o2)cc1` [PECTOLINARIGENIN], the Activity in assay [1] is 79.9%; in assay [3], 19.3%; in assay [4] it was 13.5%; in assay [5], 48%. Further, the pKi in assay [2] was 5.08.
In the case of `COc1ccc(-c2cc(=O)c3c(O)c(OC)c(OC)cc3o2)cc1` [SALVIGENIN], the Activity worked out at 31.6% in assay [1], 1.7% in assay [3], 8.3% in assay [4] and 88% in assay [5]. This molecule also gave a pKi in assay [2] of under 4.59.
